Test results as given in ChEMBL document CHEMBL4706595, “1,3-Oxazine-2-one derived dual-targeted molecules against replicating and non-replicating forms of Mycobacterium tuberculosis” (Eur J Med Chem, 2020).
Converted amounts (≈) assume the structure as drawn. The source made the active and inactive calls. No cut-off for these calls is given here.

Experiments:
[1] = tested on: Mycobacterium tuberculosis; assay: Antimycobacterial activity against replicating Mycobacterium tuberculosis H37Rv assessed as inhibition of bacterial growth incubated for 7 days by MABA assay; type: functional; conditions: time 7 day
[2] = tested on: Mycobacterium tuberculosis; assay: Antimycobacterial activity against non-replicating Mycobacterium tuberculosis H37Rv expressing pFCA-LuxAB assessed as bacterial growth inhibition incubated for 10 days under anerobic condition by low oxygen recovery assay; type: functional; conditions: 240 h, time 10 day
[3] = tested on: Mycobacterium tuberculosis; assay: Antimycobacterial activity against replicating Mycobacterium tuberculosis H37Ra assessed as inhibition of bacterial growth incubated for 7 days by MABA assay; type: functional; conditions: time 7 day
[4] = tested on: Mycolicibacterium smegmatis; assay: Antimycobacterial activity against Mycobacterium smegmatis mc2155 assessed as inhibition of bacterial growth incubated for 48 hrs by broth microdilution method; type: functional; conditions: MC2 155
[5] = Cytotoxicity against human PBMC assessed as reduction in cell growth after 72 hrs by MTT assay; type: tissue-based
[6] = tested on: Mycobacterium tuberculosis; assay: Inhibition of mycolic acid biosynthesis in Mycobacterium tuberculosis H37Ra assessed as reduction in alfa-mycolate production at 5XMIC incubated for 7 days by TLC analysis; type: functional; conditions: for inhibition (INH): time 7 day
[7] = Inhibition of Mycobacterium tuberculosis H37Ra menG assessed as inhibition of 2-methyl-3-(3,7,11-trimethyldodeca-2,6,10-trienyl)naphthalene-1,4-dione formation using 2-(3,7,11-trimethyldodeca-2,6,10-trienyl)naphthalene-1,4-dione as substrate incubated for 3 hrs in presence of SAM by HPLC analysis
[8] = Inhibition of Mycobacterium smegmatis mc2155 menG assessed as inhibition of 2-methyl-3-(3,7,11-trimethyldodeca-2,6,10-trienyl)naphthalene-1,4-dione formation using 2-(3,7,11-trimethyldodeca-2,6,10-trienyl)naphthalene-1,4-dione as substrate incubated for 3 hrs in presence of SAM by HPLC analysis; parameters: species or system Mycolicibacterium smegmatis MC2 155
[9] = tested on: Mycobacterium tuberculosis; assay: Antimycobacterial activity against Mycobacterium tuberculosis H37Rv ATCC 27294 assessed as inhibition of bacterial growth by agar plate dilution method; type: functional
In short: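 MIC determined by agar plate dilution method; isoniazid and rifampin run as references.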

[10] = tested on: Mycobacterium tuberculosis; assay: Inhibition of mycolic acid biosynthesis in Mycobacterium tuberculosis H37Ra assessed as reduction in methoxy-mycolate production at 5XMIC incubated for 7 days by TLC analysis; type: functional; conditions: time 7 day
[11] = tested on: Mycobacterium tuberculosis; assay: Inhibition of mycolic acid biosynthesis in Mycobacterium tuberculosis H37Ra assessed as reduction in keto-mycolate production at 5XMIC incubated for 7 days by TLC analysis; type: functional; conditions: for inhibition (INH): time 7 day
[12] = tested on: Mycobacterium tuberculosis; assay: Antimycobacterial activity against dormant Mycobacterium tuberculosis H37Ra assessed as inhibition of bacterial growth at 30 ug/ml incubated for 10 days in presence of Vit-K2 measured following 27 days of culturing on agar plate […] relative to control; type: functional; conditions: dose 30 µg/ml; time 37 day
In short: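 Dormant H37Ra: 2×10⁶ bacteria/ml in sealed vials, 37 °C, 25 rpm. Cultures with compound (3 or 30 µg/ml) plus 1 mM Vit-K2 grown 10 days, then CFU counted on 7H10 agar after 27 days; comparison with 1 mM Vit-K2 set.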

[13] = tested on: Mycobacterium tuberculosis; assay: Inhibition of respiratory system in dormant Mycobacterium tuberculosis H37Ra assessed as reduction in ATP production at 20 to 80 ug/ml measured on day 3 to 9 following drug addition by microplate reader analysis; type: functional; conditions: dose 20-80 µg/ml, time 3-9 day

Row | Compound | MIC [1] [µg/mL] | MIC [2] [µg/mL] | MIC [3] [µg/mL] | MIC [4] [µg/mL] | IC50 [5] [µg/mL] | inhibition (INH) [6] [%] | IC50 [7] [µg/mL] | IC50 [8] [µg/mL] | MIC [9] [µg/mL] | inhibition (INH) [10] [%] | inhibition (INH) [11] [%] | fold change (FC) [12] | inhibition ([6]; time 7.0 day) | inhibition ([11]; time 7.0 day) | inhibition [13]
1 | CC(C)=CCC/C(C)=C/COc1ccc(C(=O)OCCCOc2cccc(Nc3nc4ccccc4c(=O)o3)c2)cc1 | 3.48 (≈ 6.12 µM) | 2.94 (≈ 5.17 µM) | 3.93 (≈ 6.91 µM) | 6.3 (≈ 11.1 µM) | 134 (≈ 236 µM) | 100 | 9.11 | 11.76 | 3.5 (≈ 6.15 µM) | 100 | 100 | 2.9 |  |  | 
2 | CCCCCCCC/C=C/CCCCCCCC(=O)Oc1cccc(Nc2nc3ccccc3c(=O)o2)c1 | 47.4 (≈ 91.3 µM) | 68.9 (≈ 133 µM) | 51.4 (≈ 99.2 µM) | 50 (≈ 96.4 µM) | 179 (≈ 344 µM) |  |  |  |  |  |  |  |  |  | 
3 | CCOc1ccc(C(=O)OCCCOc2cccc(Nc3nc4ccccc4c(=O)o3)c2)cc1 | > 100 | > 100 | > 100 | > 100 | 102 (≈ 223 µM) |  |  |  |  |  |  |  |  |  | 
4 | CCCCCCCCOc1ccc(C(=O)OCCCOc2cccc(Nc3nc4ccccc4c(=O)o3)c2)cc1 | 12.4 (≈ 22.8 µM) | 18.9 (≈ 34.8 µM) | 16.2 (≈ 29.8 µM) | 12.5 (≈ 23 µM) | 154 (≈ 283 µM) |  |  |  |  |  |  |  |  |  | 
5 | CCCCOc1ccc(C(=O)OCCCOc2cccc(Nc3nc4ccccc4c(=O)o3)c2)cc1 | 7.28 (≈ 14.9 µM) | 9.41 (≈ 19.3 µM) | 6.32 (≈ 12.9 µM) | 25 (≈ 51.2 µM) | 117 (≈ 239 µM) | 100 | 20.06 | 29.71 |  | 36 | 31 |  |  |  | 
6 | CCCCCOc1ccc(C(=O)OCCCOc2cccc(Nc3nc4ccccc4c(=O)o3)c2)cc1 | 7.01 (≈ 13.9 µM) | 9.02 (≈ 17.9 µM) | 8.16 (≈ 16.2 µM) | 25 (≈ 49.7 µM) | 142 (≈ 282 µM) | 100 | 20.88 | 27.19 |  | 48 | 37 |  |  |  | 
7 | O=c1oc(Nc2cccc(O)c2)nc2ccccc12 | 75.2 (≈ 296 µM) | 40.1 (≈ 158 µM) | 66.2 (≈ 260 µM) | 25 (≈ 98.3 µM) | 173 (≈ 682 µM) |  |  |  |  |  |  |  |  |  | 
8 | CCC(=O)Oc1cccc(Nc2nc3ccccc3c(=O)o2)c1 | > 100 | 98.5 (≈ 317 µM) | > 100 | 100 (≈ 322 µM) | 180 (≈ 579 µM) |  |  |  |  |  |  |  |  |  | 
9 | COc1ccc(C(=O)OCCCOc2cccc(Nc3nc4ccccc4c(=O)o3)c2)cc1 | 9.71 (≈ 21.7 µM) | 40 (≈ 89.6 µM) | 8.16 (≈ 18.3 µM) | > 100 | 162 (≈ 364 µM) |  |  |  |  |  |  |  |  |  | 
10 | CCCOc1ccc(C(=O)OCCCOc2cccc(Nc3nc4ccccc4c(=O)o3)c2)cc1 | 11.7 (≈ 24.7 µM) | 15.3 (≈ 32.2 µM) | 10 (≈ 21.1 µM) | 12.5 (≈ 26.3 µM) | 145 (≈ 306 µM) |  |  |  |  |  |  |  |  |  | 
11 | CCCCCCCCCCCCCCCC(=O)Oc1cccc(Nc2nc3ccccc3c(=O)o2)c1 | > 100 | > 100 | > 100 | 100 (≈ 203 µM) | 182 (≈ 369 µM) |  |  |  |  |  |  |  |  |  | 
12 | CCCCCCCOc1ccc(C(=O)OCCCOc2cccc(Nc3nc4ccccc4c(=O)o3)c2)cc1 | > 100 | > 100 | > 100 | > 100 | 181 (≈ 341 µM) |  |  |  |  |  |  |  |  |  | 
13 | NNC(=O)c1ccncc1 [ISONIAZID] | 0.43 (≈ 3.14 µM) | > 128 | 0.3 (≈ 2.19 µM) | 6.1 (≈ 44.5 µM) | 71.7 (≈ 523 µM) |  |  |  | 0.4 (≈ 2.92 µM) |  |  |  |  |  | 
14 | CCCCCC(=O)Oc1cccc(Nc2nc3ccccc3c(=O)o2)c1 | > 100 | > 100 | > 100 | > 100 | 186 (≈ 529 µM) |  |  |  |  |  |  |  |  |  | 
15 | CCCCCCCCCC(=O)Oc1cccc(Nc2nc3ccccc3c(=O)o2)c1 | 33 (≈ 80.7 µM) | 53.3 (≈ 130 µM) | 29.6 (≈ 72.4 µM) | 25 (≈ 61.2 µM) | 195 (≈ 476 µM) |  |  |  |  |  |  |  |  |  | 
16 | CCCCC(=O)Oc1cccc(Nc2nc3ccccc3c(=O)o2)c1 | > 100 | > 100 | > 100 | > 100 | 201 (≈ 595 µM) |  |  |  |  |  |  |  |  |  | 
17 | CCCCCCCC/C=C/CCCCCCCCOc1ccc(C(=O)OCCCOc2cccc(Nc3nc4ccccc4c(=O)o3)c2)cc1 | 18.7 (≈ 27.4 µM) | 35.9 (≈ 52.6 µM) | 19.6 (≈ 28.7 µM) | 12.5 (≈ 18.3 µM) | 150 (≈ 219 µM) |  |  |  |  |  |  |  |  |  | 
18 | CC(C)=CCOc1ccc(C(=O)OCCCOc2cccc(Nc3nc4ccccc4c(=O)o3)c2)cc1 | > 100 | > 100 | > 100 | 12.5 (≈ 25 µM) | 190 (≈ 380 µM) |  |  |  |  |  |  |  |  |  | 
19 | CCCCCCC(=O)Oc1cccc(Nc2nc3ccccc3c(=O)o2)c1 | > 100 | > 100 | > 100 | 50 (≈ 136 µM) | 176 (≈ 481 µM) |  |  |  |  |  |  |  |  |  | 
20 | CC(=O)Oc1cccc(Nc2nc3ccccc3c(=O)o2)c1 | > 100 | 80.3 (≈ 271 µM) | > 100 | 100 (≈ 338 µM) | 131 (≈ 444 µM) |  |  |  |  |  |  |  |  |  | 
21 | CCCCCCCCC(=O)Oc1cccc(Nc2nc3ccccc3c(=O)o2)c1 | > 100 | > 100 | > 100 | > 100 | 171 (≈ 434 µM) |  |  |  |  |  |  |  |  |  | 
22 | CCCCCCCCCOc1ccc(C(=O)OCCCOc2cccc(Nc3nc4ccccc4c(=O)o3)c2)cc1 | 41.8 (≈ 74.9 µM) | 31 (≈ 55.6 µM) | 37.1 (≈ 66.5 µM) | 50 (≈ 89.5 µM) | 169 (≈ 303 µM) |  |  |  |  |  |  |  |  |  | 
23 | CCCCCCOc1ccc(C(=O)OCCCOc2cccc(Nc3nc4ccccc4c(=O)o3)c2)cc1 | 6.12 (≈ 11.8 µM) | 5.32 (≈ 10.3 µM) | 5.83 (≈ 11.3 µM) | 6.3 (≈ 12.2 µM) | 123 (≈ 238 µM) |  | 13.53 | 16.33 |  | 61 |  |  | Active | Active | 
24 | CCCCCCCC(=O)Oc1cccc(Nc2nc3ccccc3c(=O)o2)c1 | > 100 | > 100 | > 100 | > 100 | 190 (≈ 499 µM) |  |  |  |  |  |  |  |  |  | 
25 | CCCCCCCCCCOc1ccc(C(=O)OCCCOc2cccc(Nc3nc4ccccc4c(=O)o3)c2)cc1 | 32.1 (≈ 56.1 µM) | 45.1 (≈ 78.7 µM) | 38 (≈ 66.4 µM) | 100 (≈ 175 µM) | 173 (≈ 303 µM) |  |  |  |  |  |  |  |  |  | 
26 | CC(C)=CCOc1cccc(NC(=O)Nc2ccccc2C)c1 | 5.2 (≈ 16.8 µM) |  |  |  |  |  |  |  |  |  |  |  |  |  | 
27 | CO[C@H]1/C=C/O[C@@]2(C)Oc3c(C)c(O)c4c(O)c(c(/C=N/N5CCN(C)CC5)c(O)c4c3C2=O)NC(=O)/C(C)=C\C=C\[C@H](C)[C@H](O)[C@@H](C)[C@@H](O)[C@@H](C)[C@H](OC(C)=O)[C@@H]1C [RIFAMPIN] | 0.01 (≈ 0.0122 µM) | 0.04 (≈ 0.0486 µM) | 0.02 (≈ 0.0243 µM) | 1.5 (≈ 1.82 µM) | 62.9 (≈ 76.5 µM) |  |  |  | 0.01 (≈ 0.0122 µM) |  |  |  |  |  | 
28 | CCCCCCCCCCCCCCCCCCOc1ccc(C(=O)OCCCOc2cccc(Nc3nc4ccccc4c(=O)o3)c2)cc1 | 56.1 (≈ 81.9 µM) | 38.2 (≈ 55.7 µM) | 60.4 (≈ 88.2 µM) | 12.5 (≈ 18.3 µM) | 158 (≈ 231 µM) |  |  |  |  |  |  |  |  |  | 
29 | CCCC(=O)Oc1cccc(Nc2nc3ccccc3c(=O)o2)c1 | > 100 | > 100 | > 100 | > 100 | 199 (≈ 615 µM) |  |  |  |  |  |  |  |  |  | 
30 | CC(C)=CCC/C(C)=C/CC/C(C)=C/COc1ccc(C(=O)OCCCOc2cccc(Nc3nc4ccccc4c(=O)o3)c2)cc1 | 2.97 (≈ 4.66 µM) | 2.15 (≈ 3.38 µM) | 2.71 (≈ 4.26 µM) | 3.2 (≈ 5.03 µM) | 169 (≈ 266 µM) | 100 | 6.25 | 10.88 | 2.9 (≈ 4.55 µM) | 100 | 100 | 4.1 |  |  | Active
